SMILES strings stand for the structures.

As a reminder, the EC50 is the concentration giving half of the maximal effect.

Test [1] has as its target T1, Peroxisome proliferator-activated receptor gamma (Homo sapiens) (UniProt P37231).
T1 sequence (whole entry): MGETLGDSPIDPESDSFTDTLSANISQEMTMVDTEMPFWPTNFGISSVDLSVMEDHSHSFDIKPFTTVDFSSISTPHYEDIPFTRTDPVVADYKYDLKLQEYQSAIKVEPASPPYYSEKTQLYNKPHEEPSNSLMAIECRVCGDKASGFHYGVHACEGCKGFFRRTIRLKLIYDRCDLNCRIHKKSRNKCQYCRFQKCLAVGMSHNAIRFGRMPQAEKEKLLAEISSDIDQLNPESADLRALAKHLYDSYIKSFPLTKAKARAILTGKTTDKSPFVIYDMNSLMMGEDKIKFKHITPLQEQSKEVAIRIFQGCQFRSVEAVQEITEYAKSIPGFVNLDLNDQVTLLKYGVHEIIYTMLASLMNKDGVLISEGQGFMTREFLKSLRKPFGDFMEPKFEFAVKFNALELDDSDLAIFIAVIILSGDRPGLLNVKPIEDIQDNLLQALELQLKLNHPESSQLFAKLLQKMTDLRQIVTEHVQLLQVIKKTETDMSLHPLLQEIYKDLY
Put plainly: Agonist activity at human GAL4 fused PPARgamma-Hinge-LBD expressed in HEK293T cells after 18 hrs by luciferase reporter gene assay relative to rosiglitazone. It counts as cell-based. To be noted: HEK-293T. Summed up:
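HEK293T cells carried transfected human GAL4-PPARγ-hinge-LBD and a 5× UAS-luciferase reporter. Maximal transcriptional output was normalized to rosiglitazone, taken as 100% transactivation. Points were run in triplicate, with two biological replicates.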

For test [2], the target named is T2, Peroxisome proliferator-activated receptor gamma (Homo sapiens, UniProt P37231).
T2 sequence (P37231 whole entry): T1 sequence (whole entry)
In words: Agonist activity at human GAL4 fused PPARgamma-Hinge-LBD expressed in HEK293T cells after 18 hrs by luciferase reporter gene assay. Type of test: cell-based, HEK-293T. Put shortly:
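HEK293T cells were co-transfected with human GAL4-PPARγ-hinge-LBD and a 5× multimerized UAS-luciferase reporter (4.5 μg each) and grown serum-free for 18 h at 37 °C under 5% CO2. After 18 h, luminescence was read. EC50 came from plotting fold change over DMSO; points were run in triplicate, with two biological replicates.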
(In general: Reporter assays use an easily measured gene product as a stand-in for the process of interest.)

For test [3], the system named is Rattus norvegicus. In words: Antidiabetic activity in Zucker fa/fa rat assessed as decrease in blood glucose levels at 0.3 mg/kg administered via oral gavage for 14 days by oral glucose tolerance test. It counts as functional. More on the design: scale not given: the % may be the effect or the level left.

As for `O=S(=O)(Nc1cc(Cl)c(Oc2cnc3ccccc3c2)c(Cl)c1)c1ccc(Br)cc1F`, the Activity in test [1] is 13%. In addition, the EC50 in test [2] worked out at 2 nM. `O=S(=O)(Nc1cc(Cl)c(Oc2cnc3ccccc3c2)c(Cl)c1)c1ccc(Br)cc1` gave an Activity in test [1] of 11%. Moreover, the EC50 in test [2] was 151 nM.

Consider `O=S(=O)(Nc1cc(Cl)c(Oc2cnc3ccccc3c2)c(Cl)c1)c1ccc(Br)cc1Cl`, for which the Activity in test [1] came to 27%. In test [2], the EC50 worked out at 134 nM.

As to `COc1cccc(C(=O)Nc2cc(Cl)c(Oc3cnc4ccccc4c3)c(Cl)c2)c1`, the Activity in test [1] turned out to be 2%. In test [1], `Cc1cc(S(=O)(=O)Nc2cc(Cl)c(Oc3cnc4ccccc4c3)c(Cl)c2)ccc1Br` had an Activity of 29%. In test [2], this compound yielded an EC50 of 600 nM. As to `O=S(=O)(Nc1cc(Cl)c(Oc2cnc3ccccc3c2)c(Cl)c1)c1ccc(Cl)cc1Cl` [INT131], the Activity in test [3] is listed as 30%. Consider `O=S(=O)(Nc1cc(Cl)c(Oc2cnc3ccccc3c2)c(Cl)c1)c1ccc(Br)c(F)c1`, for which, in test [1], the Activity is 9%. Also, the EC50 in test [2] is 169 nM. The compound `O=S(=O)(Nc1cc(Cl)c(Oc2cnc3ccccc3c2)c(Cl)c1)c1ccc2ccccc2c1` gave an Activity in test [1] of 23%. The compound further yielded an EC50 in test [2] of 4290 nM. Turning to `O=S(=O)(Nc1cc(Cl)c(Oc2cnc3ccccc3c2)c(Cl)c1)c1cc(F)c(Br)cc1F`, the Activity in test [1] is 10%. For the same compound, in test [2], the EC50 worked out at 131 nM. In test [1], `O=S(=O)(Nc1cc(Cl)c(Oc2cnc3ccccc3c2)c(Cl)c1)c1ccc(Br)cc1OC(F)(F)F` displayed an Activity of 21%. Further, the EC50 in test [2] came to 4 nM. Regarding `O=S(=O)(Nc1cc(Cl)c(Oc2cnc3ccccc3c2)c(Cl)c1)c1cccs1`, the Activity in test [1] amounted to 14%.

On to `Cc1cc(C)c(S(=O)(=O)Nc2cc(Cl)c(Oc3cnc4ccccc4c3)c(Cl)c2)c(C)c1`, for which the Activity in test [1] is 14%. In addition, it took 3310 nM to reach a half-maximal effect in test [2] (EC50). For `O=S(=O)(Nc1cc(Cl)c(Oc2cnc3ccccc3c2)c(Cl)c1)c1ccc(Br)c(C(F)(F)F)c1` the same measures were 18% and 957 nM.

The compound `O=S(=O)(Nc1cc(Cl)c(Oc2cnc3ccccc3c2)c(Cl)c1)c1ccccc1Cl` returned an Activity in test [1] of 19%. Further, a half-maximal effect in test [2] (EC50) was put at 5810 nM.

Compound `O=S(=O)(Nc1cc(Cl)c(Oc2cnc3ccccc3c2)c(Cl)c1)c1ccc(Br)cc1C(F)(F)F` returned an Activity in test [1] of 34%. In addition, the EC50 in test [2] came out at 94 nM.

The record behind these values is ChEMBL document CHEMBL4014320 (J Med Chem, 2017).
